According to ChEMBL document CHEMBL5104154, “Thiamine analogues as inhibitors of pyruvate dehydrogenase and discovery of a thiamine analogue with non-thiamine related antiplasmodial activity” (RSC Med Chem, 2022):
Active and inactive are the calls of the source. The rule behind the calls is not given here.

How the values were obtained:
[1] = target: T1, Pyruvate decarboxylase (Zymomonas mobilis subsp. mobilis, UniProt P06672); assay: Inhibition of Zymomonas mobilis pyruvate decarboxylase incubated for 3 mins using pyruvate as substrate in presence of TPP by spectrophotometric analysis
T1 sequence (P06672 whole entry): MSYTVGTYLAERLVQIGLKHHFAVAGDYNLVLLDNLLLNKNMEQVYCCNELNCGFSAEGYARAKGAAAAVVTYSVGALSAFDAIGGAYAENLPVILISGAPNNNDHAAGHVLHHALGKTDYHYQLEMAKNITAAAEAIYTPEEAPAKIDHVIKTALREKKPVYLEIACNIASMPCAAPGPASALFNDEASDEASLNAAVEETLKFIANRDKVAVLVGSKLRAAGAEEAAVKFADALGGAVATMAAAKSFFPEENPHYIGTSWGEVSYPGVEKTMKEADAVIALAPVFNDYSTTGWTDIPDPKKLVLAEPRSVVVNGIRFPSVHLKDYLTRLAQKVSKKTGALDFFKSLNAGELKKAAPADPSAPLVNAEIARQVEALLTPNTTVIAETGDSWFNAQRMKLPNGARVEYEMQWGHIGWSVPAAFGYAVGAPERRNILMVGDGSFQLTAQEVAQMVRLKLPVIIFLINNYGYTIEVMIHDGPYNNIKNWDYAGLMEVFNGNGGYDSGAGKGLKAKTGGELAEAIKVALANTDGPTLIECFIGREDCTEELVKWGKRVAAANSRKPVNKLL

[2] = tested on: Plasmodium falciparum; assay: Antiplasmodial activity against chloroquine-sensitive Plasmodium falciparum 3D7 assessed as inhibition of parasite proliferation in presence of 2.2 to 220 uM folic acid by SYBR-based fluorescence assay; format: functional, organism-based
[3] = Cytotoxicity against human HFF cells assessed as inhibition of cell proliferation incubated for 96 hrs by SYBR-based fluorescence assay; format: toxicity
In short: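 Human foreskin fibroblasts exposed to compounds up to the highest concentration that solubility allowed.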

[4] = tested on: Plasmodium falciparum; assay: Antiplasmodial activity against chloroquine-sensitive Plasmodium falciparum 3D7 overexpressing GFP-tagged plasmodium falciparum TPK assessed as inhibition of parasite proliferation in presence of 2.97 uM thiamine by SYBR-based fluorescence assay; format: functional, organism-based
[5] = Selectivity index, ratio of IC50 for cytotoxicity against human HFF cells to IC50 for antiplasmodial activity against chloroquine-sensitive Plasmodium falciparum 3D7; format: toxicity, cell-based; conditions: read-out: Ratio IC50

Cc1ncc(Cn2cc(CCOP(=O)(O)OP(=O)(O)O)nn2)c(N)n1
Ki [1]: 3e-05 µM

COc1ncnc(NS(=O)(=O)c2ccc(N)cc2)c1OC
Activity [2]: Active

Cc1ncc(Cn2cc(CCO)nn2)c(N)n1
Ki [1]: 300 µM

Cc1ncc(Cn2cc(CCOC(=O)c3ccccc3)nn2)c(N)n1
IC50 at 96 h [3]: > 200 µM

Cc1ncc(C[n+]2csc(CCO)c2C)c(O)n1
Activity [4]: Active

Cc1ncc(Cn2cc(CCO)nn2)c(NCc2ccc(Br)cc2)n1
IC50 at 96 h [3]: 98 µM

Cc1ncc(Cn2cc(CCOC(=O)c3cccc(Cl)c3)nn2)c(N)n1
selectivity ratio [5]: > 3.2
IC50 at 96 h [3]: > 200 µM
